# According to PubChem BioAssay:
# Calls of active or inactive are those of the source.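 Rule for the calls, unless noted: active = viability at or under a set limit in both replicates, limit being median viability minus 3 SD (cut at about 48% in these data, passing the limit was not always enough); inconclusive = at or under the limit in just one replicate; inactive = at or above the limit in both replicates.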 Square brackets hold non-standard residues; d marks the D form. Peptide text beside a SMILES is read from it. * marks the point of attachment. ξ: configuration not given here. Cbz = O=C(OCc1ccccc1)*; ξK = NCCCCC(N)C(=O)O
# How the values were obtained:
# [1] = reducers of endogenous Her2 protein level, primary screen, SKBR3 breast tumor cells, AlphaScreen, ATP viability (AID 461;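 active = Her2 level under about 52% in both replicate screens, with viability over 70% of control, limit read from the data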;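 for Her2 level: lower value means less Her2 protein in the cells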;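 for viability: percent of carrier control wells set as 100% viability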); settings: 18-24 h, measured here: SKBR3 viability, ATP luminescence, at 10 µM
# [2] = target: Receptor tyrosine-protein kinase erbB-2 (Homo sapiens) (UniProt P04626); experiment: as above; settings: 18-24 h, at 10 µM, stronger effect = lower value
# Chain of Receptor tyrosine-protein kinase erbB-2 (Homo sapiens) (P04626 whole entry, looked up): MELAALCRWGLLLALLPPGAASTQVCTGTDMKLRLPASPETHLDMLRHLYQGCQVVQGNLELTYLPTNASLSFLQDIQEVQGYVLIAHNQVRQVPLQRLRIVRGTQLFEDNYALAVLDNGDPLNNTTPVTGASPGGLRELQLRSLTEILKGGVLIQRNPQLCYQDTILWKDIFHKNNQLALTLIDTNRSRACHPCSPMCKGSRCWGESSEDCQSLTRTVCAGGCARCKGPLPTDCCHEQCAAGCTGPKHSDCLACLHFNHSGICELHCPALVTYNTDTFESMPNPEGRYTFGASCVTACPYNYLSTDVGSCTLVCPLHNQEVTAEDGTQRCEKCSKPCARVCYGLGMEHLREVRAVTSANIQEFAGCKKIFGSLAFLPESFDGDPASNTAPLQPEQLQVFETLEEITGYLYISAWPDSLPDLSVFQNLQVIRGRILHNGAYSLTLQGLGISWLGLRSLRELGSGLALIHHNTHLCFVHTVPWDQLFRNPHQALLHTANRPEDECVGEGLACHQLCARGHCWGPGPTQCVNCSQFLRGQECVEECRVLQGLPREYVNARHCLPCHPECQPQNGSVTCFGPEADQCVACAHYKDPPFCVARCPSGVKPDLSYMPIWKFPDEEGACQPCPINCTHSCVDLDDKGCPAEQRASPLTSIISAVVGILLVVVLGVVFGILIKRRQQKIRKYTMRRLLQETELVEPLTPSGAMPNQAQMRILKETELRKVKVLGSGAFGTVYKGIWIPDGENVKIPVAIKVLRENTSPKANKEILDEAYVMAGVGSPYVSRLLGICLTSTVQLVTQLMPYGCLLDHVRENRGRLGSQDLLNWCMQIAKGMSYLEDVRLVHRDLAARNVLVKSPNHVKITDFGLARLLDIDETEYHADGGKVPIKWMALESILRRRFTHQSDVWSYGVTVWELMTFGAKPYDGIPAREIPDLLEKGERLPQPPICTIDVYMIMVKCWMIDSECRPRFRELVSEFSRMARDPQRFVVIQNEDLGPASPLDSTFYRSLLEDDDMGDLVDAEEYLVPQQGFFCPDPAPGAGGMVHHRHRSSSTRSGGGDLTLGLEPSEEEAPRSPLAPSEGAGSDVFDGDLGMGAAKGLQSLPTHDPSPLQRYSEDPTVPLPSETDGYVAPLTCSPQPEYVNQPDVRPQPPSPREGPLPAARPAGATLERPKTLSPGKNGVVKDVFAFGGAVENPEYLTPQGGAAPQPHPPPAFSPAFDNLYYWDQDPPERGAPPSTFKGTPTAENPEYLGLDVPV
# [3] = SK-BR-3 cell growth inhibitors, pilot screen, 24 h, human (AID 572;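 active = viability at or below 10% of carrier control in both of two separate runs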;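 note: compound exposure lasted between 18 and 24 h rather than exactly 24 h; 100% = carrier-treated control wells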); settings: SK-BR-3 viability, CellTiter-Glo luminescence, at 10 µM, stronger effect = lower value
# [4] = HUVEC growth inhibition – cell-based, human, primary screen (AID 575;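 active = viability at or below 30% in both replicate assays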;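 note: 100% = median of untreated cell wells with 0.1% DMSO on each plate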); settings: HUVEC proliferation, CellTiter-Glo luminescence, 72 h; at 10 µM; stronger effect = lower value
# Summary of the method: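 System: primary human umbilical vein endothelial cells; Quantity: 1250 endothelial cells in each well; Buffer or medium: supplemented EBM, 2% fetal bovine serum; Doses: one dose, 10 µM final, 0.1% DMSO; Incubation: 72 h compound incubation; Technique: ATP-based CellTiter-Glo luminescent read; Evaluation: percent of median DMSO-control luminescence; Controls: vehicle and MePR control wells.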
# [5] = growth inhibitors of H69AR lung tumor, primary screen, human, duplicate replicates (AID 580); settings: H69AR lung tumor cells viability, ATP luminescence, 72 h; at 10 µM; stronger effect = lower value;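 note: 100% = mean luminescence of untreated wells and 0% = no signal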
# [6] = reversal of MRP1-mediated doxorubicin resistance, pilot screen, H69AR cells, doxorubicin co-treatment (AID 601;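 active = viability loss from added drug above about 55%, and viability with drug at most 40%, in both replicates, limit read from the data, passing the limit was not always enough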); settings: CellTiter-Glo, 72 h, at 10 µM; for differential viability (reversal): stronger effect = higher value
# [7] = 384-well plate pilot, post-Golgi transport modulator project, inhibition of yeast transport mutant growth (AID 636; in the data active = inhibition above about 31%); settings: absorbance 615 nm, about 18 h, stronger effect = higher value
# [8] = growth suppression of yeast trafficking mutant, preliminary HTS, modulators of trafficking downstream of Golgi apparatus project, 1536-format plate, OD 615 nm (AID 637; in the data active = inhibition above about 30%); settings: yeast transport mutant growth, absorbance 615 nm, 18 h; stronger effect = higher value
# [9] = H69AR cells + 2 uM doxorubicin, measured here: viability with 2 uM doxorubicin, stronger effect = lower value
# [10] = H69AR cells, compound alone cytotoxicity
SMILES,viability [1],Her2 level [2],viability [3],viability [4],viability [5],differential viability (reversal) ([6]; H69AR cells + 2 uM doxorubicin),"viability [6, 9]","viability [6, 10]",inhibition [7],inhibition [8]
COC(=O)C(NC(C)=O)(Nc1ccccn1)C(F)(F)F (stereo not given),98%,78% (inactive),98% (inactive),105% (inactive),89% (inactive),-5.41% (inactive),94.4%,89%,-1.97% (inactive),-7.64% (inactive)
CC(NC(=O)Cc1cccs1)c1ccc2c(c1)OCO2 (stereo not given),125%,81.5% (inactive),125% (inactive),108% (inactive),99.9% (inactive),13.7% (inactive),86.2%,99.9%,-4.67% (inactive),-0.66% (inactive)
O=C(CCn1nc(-c2ccc(Cl)cc2)ccc1=O)N1CCN(c2ccccn2)CC1,96.5%,92.5% (inactive),96.5% (inactive),101% (inactive),91.1% (inactive),-4.79% (inactive),95.9%,91.1%,-3.42% (inactive),-3.87% (inactive)
Cc1cc2ncn(N)c2cc1C,99.5%,84% (inactive),99.5% (inactive),101% (inactive),98.8% (inactive),0.485% (inactive),98.3%,98.8%,-7.7% (inactive),1.83% (inactive)
CC(C)Cc1nc(S(=O)(=O)c2ccc(Cl)cc2)c(N2CCOCC2)o1,128%,94.5% (inactive),128% (inactive),87.8% (inactive),90.7% (inactive),0.63% (inactive),90.1%,90.7%,-5.06% (inactive),1.75% (inactive)
COCC(=O)N(Cc1ccc(OC)cc1)Cc1nc2ccccc2c(=O)[nH]1,126%,108% (inactive),126% (inactive),83.6% (inactive),86.2% (inactive),-13.9% (inactive),100%,86.2%,-5.66% (inactive),5% (inactive)
Cc1ccc(CCNC(=O)Cn2cccc2)cc1,112%,98% (inactive),112% (inactive),110% (inactive),99.5% (inactive),5.51% (inactive),94%,99.5%,-4.73% (inactive),0.67% (inactive)
CCOc1ccc2[nH]c(=O)c(CN(Cc3ccccc3)C(=O)N3CCCC3)cc2c1,100%,77% (inactive),100% (inactive),78.4% (inactive),82.1% (inactive),1.97% (inactive),80.1%,82.1%,-2.5% (inactive),-1.9% (inactive)
O=C(CN1CCC(NC(=O)c2ccc(F)cc2)CC1)NCc1ccccc1F,96.5%,98.5% (inactive),96.5% (inactive),91.5% (inactive),103% (inactive),3.44% (inactive),100%,103%,-5.6% (inactive),-0.63% (inactive)
O=S(=O)(Nc1cccc2ncccc12)c1cccs1,256%,13% (active),256% (inactive),23.9% (active),1.71% (active),0.345% (inactive),1.37%,1.71%,0.92% (inactive),6.19% (inactive)
COCCCNS(=O)(=O)c1ccc2c(c1)CCN2C(C)=O,97%,99% (inactive),97% (inactive),102% (inactive),87.1% (inactive),-17.4% (inactive),105%,87.1%,-0.13% (inactive),-0.32% (inactive)
COC(=O)c1ccccc1NC(=O)C1CC(=O)N(c2ccccc2)C1 (stereo not given),122%,96% (inactive),122% (inactive),114% (inactive),102% (inactive),20.8% (inactive),80.9%,102%,-6.27% (inactive),6.77% (inactive)
COCCCNC(=O)CCc1nc(-c2ccccc2Cl)no1,102%,95% (inactive),102% (inactive),103% (inactive),93.3% (inactive),-0.855% (inactive),94.1%,93.3%,0.39% (inactive),6.39% (inactive)
CC1CCN(CCCNC(=O)c2cn(C)c3ccc(S(=O)(=O)N4CCCC4)cc3c2=O)CC1,90.5%,80% (inactive),90.5% (inactive),96.9% (inactive),91% (inactive),3.01% (inactive),88%,91%,-6.76% (inactive),1% (inactive)
COC(=O)C(CCCCNC(=O)OCc1ccccc1)NC(=O)CN (stereo not given) (H-Gly-[ξK](Cbz)-OMe),109%,92.5% (inactive),109% (inactive),96.6% (inactive),100% (inactive),4.78% (inactive),95.5%,100%,-2.6% (inactive),-0.79% (inactive)
CSc1ccc(-c2nc(CSCC(=O)N3CCOCC3)c(C)o2)cc1,102%,91% (inactive),102% (inactive),85.2% (inactive),103% (inactive),6.36% (inactive),97.1%,103%,-0.67% (inactive),-2.26% (inactive)
